Source: ChEMBL document CHEMBL1143754, “2-Styrylchromones: novel strong scavengers of reactive oxygen and nitrogen species” (Bioorg Med Chem, 2007)
Calls of active or inactive are those of the source. The rule behind the calls is not given here.

Assay: Peroxynitrite scavenging activity assessed as inhibition of DHR oxidation in presence of NaHCo3 at 150 uM
Type: functional
How it was run: (§1)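 Parallel peroxynitrite set with 25 mM NaHCO3 added to mimic physiological CO2. Otherwise the same: 100 µM DTPA phosphate/NaCl/KCl buffer pH 7.4, DHR 5 µM, ONOO− 600 nM, compounds in DMSO. 37 °C, 2 min, fluorescence ex 485/em 528 nm. % inhibition of DHR oxidation. Four experiments in triplicate.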
`O=c1cc(/C=C/c2ccccc2)oc2ccccc12` gave an inhibition of 27%.

Assay: Peroxynitrite scavenging activity assessed as inhibition of DHR oxidation at 62 uM
Type: functional
How it was run: (§2)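 Buffer of 90 mM NaCl, 50 mM Na3PO4, 5 mM KCl, pH 7.4, with 100 µM DTPA. Final: DHR 5 µM, ONOO− 600 nM, compounds in DMSO. 37 °C, fluorescence (ex 485/em 528 nm) after 2 min. % inhibition of DHR oxidation. Ebselen control. Four experiments in triplicate.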
In the case of `O=c1cc(-c2ccccc2)oc2cccc(O)c12`, the Activity is reported as “inactive”. With `O=c1cc(/C=C/c2ccccc2)oc2cccc(O)c12` the Activity was “inactive”.

Assay: Hydrogen peroxide scavenging activity by assessed as inhibition of lucigenin oxidation
Type: functional
How it was run: (§3)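 Chemiluminescence assay of H2O2-induced lucigenin oxidation, 37 °C, 50 mM Tris-HCl pH 7.4. Final concentrations: lucigenin 0.8 mM, 1% H2O2. Compounds in DMSO at various concentrations. Signal read right after the plate goes into the reader. Reported as % inhibition of lucigenin oxidation. Ascorbic acid as positive control. Four experiments, each in triplicate.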
For `O=C1O[C@H]([C@@H](O)CO)C(O)=C1O` [ASCORBIC ACID], the IC50 was 626 µM. In the case of `O=c1cc(/C=C/c2ccc(O)c(O)c2)oc2cccc(O)c12`, the IC50 is reported as 48.9 µM. With `O=c1cc(/C=C/c2ccc(O)c(O)c2)oc2cc(O)cc(O)c12` the IC50 was 50.3 µM. With `O=c1cc(/C=C/c2ccc(O)c(O)c2)oc2ccccc12` the IC50 was 183 µM. `O=c1cc(-c2ccc(O)c(O)c2)oc2cc(O)cc(O)c12` [LUTEOLIN] gave an IC50 of 900 µM. `O=c1cc(/C=C/c2ccc(O)c(O)c2)oc2cc(O)ccc12` gave an IC50 of 114 µM. With `O=c1c(O)c(-c2ccc(O)c(O)c2)oc2cc(O)cc(O)c12` [QUERCETIN] the IC50 was 785 µM.

Assay: Hypochlorous acid scavenging activity at 125 uM assessed as inhibition of DHR oxidation
Type: functional
How it was run: (§4)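 HOCl made fresh by bringing 1% NaOCl to pH 6.2 with H2SO4, quantified at 235 nm. Final: DHR 5 µM, HOCl 5 µM in 100 mM phosphate pH 7.4, compounds in ethanol. Run at 37 °C; rhodamine 123 fluorescence (ex 485/em 528 nm) read immediately. % inhibition of DHR oxidation. Lipoic acid control. Four experiments in triplicate.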
In the case of `O=c1cc(/C=C/c2ccccc2)oc2ccccc12`, the inhibition is reported as 10%.

Assay: Singlet oxygen scavenging activity by assessed as inhibition of DHR oxidation
Type: functional
How it was run: (§5)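 Singlet oxygen from thermal breakdown of the endoperoxide NDPO2 (1 mM final), with histidine 10 mM and DHR 50 µM in 100 mM phosphate pH 7.4. Compounds in DMSO. After 30 min at 37 °C, rhodamine 123 fluorescence (ex 485/em 528 nm). % inhibition of DHR oxidation. Penicillamine control. Four experiments in triplicate.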
In the case of `O=c1cc(/C=C/c2ccc(O)cc2)oc2cc(O)ccc12`, the IC50 is reported as 266 µM. Work on `O=c1cc(/C=C/c2ccc(O)c(O)c2)oc2cccc(O)c12` yielded an IC50 of 4.9 µM. In the case of `O=c1cc(/C=C/c2ccc(O)cc2)oc2ccccc12`, the IC50 is reported as 245 µM. Work on `O=c1cc(/C=C/c2ccc(O)c(O)c2)oc2cc(O)cc(O)c12` yielded an IC50 of 6.5 µM. Work on `O=c1cc(/C=C/c2ccc(O)c(O)c2)oc2ccccc12` yielded an IC50 of 7.9 µM. `O=c1cc(-c2ccc(O)c(O)c2)oc2cc(O)cc(O)c12` [LUTEOLIN] gave an IC50 of 23.4 µM. In the case of `O=c1cc(/C=C/c2ccc(O)c(O)c2)oc2cc(O)ccc12`, the IC50 is reported as 10.1 µM. For `O=c1c(O)c(-c2ccc(O)c(O)c2)oc2cc(O)cc(O)c12` [QUERCETIN], the IC50 was 5.3 µM.

Assay: Peroxynitrite scavenging activity assessed as inhibition of DHR oxidation in presence of NaHCo3 at 62 uM
Type: functional
How it was run: as §1
With `O=c1cc(-c2ccccc2)oc2cccc(O)c12` the Activity was “inactive”. For `O=c1cc(/C=C/c2ccccc2)oc2cccc(O)c12`, the Activity was “inactive”.

Assay: Nitric oxide scavenging activity assessed as inhibition of DAF2 oxidation at 100 uM
Type: functional
How it was run: (§6)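 NOC-5 (10 µM final) as NO donor, DAF-2 5 µM in 50 mM KH2PO4 pH 7.4, compounds in DMSO. After 30 min at 37 °C, DAF-2T fluorescence read (ex 485/em 528 nm). Value is % inhibition of DAF-2 oxidation. Rutin control.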
For `O=c1cc(-c2ccccc2)oc2cccc(O)c12`, the Activity was “inactive”. With `O=c1cc(/C=C/c2ccccc2)oc2ccccc12` the Activity was “inactive”.

Assay: Hypochlorous acid scavenging activity at 100 uM assessed as inhibition of DHR oxidation
Type: functional
How it was run: as §4
Compound `O=c1cc(/C=C/c2ccc(O)cc2)oc2ccccc12` has an inhibition of 34%.

Assay: Peroxynitrite scavenging activity assessed as inhibition of DHR oxidation
Type: functional
How it was run: as §2
`O=c1cc(/C=C/c2ccc(O)cc2)oc2cc(O)ccc12` gave an IC50 of 1.4 µM. `O=c1cc(/C=C/c2ccc(O)c(O)c2)oc2cccc(O)c12` showed an IC50 of 0.26 µM. In the case of `O=c1cc(/C=C/c2ccc(O)cc2)oc2ccccc12`, the IC50 is reported as 1.2 µM. Compound `O=c1cc(/C=C/c2ccc(O)c(O)c2)oc2cc(O)cc(O)c12` has an IC50 of 0.26 µM. With `O=c1cc(/C=C/c2ccc(O)c(O)c2)oc2ccccc12` the IC50 was 0.24 µM. With `O=c1cc(-c2ccc(O)c(O)c2)oc2cc(O)cc(O)c12` [LUTEOLIN] the IC50 was 0.3 µM. Work on `O=c1cc(/C=C/c2ccc(O)c(O)c2)oc2cc(O)ccc12` yielded an IC50 of 0.3 µM. `O=c1c(O)c(-c2ccc(O)c(O)c2)oc2cc(O)cc(O)c12` [QUERCETIN] showed an IC50 of 0.26 µM.

Assay: Hypochlorous acid scavenging activity assessed as inhibition of DHR oxidation
Type: functional
How it was run: as §4
Work on `O=c1cc(/C=C/c2ccc(O)cc2)oc2cc(O)ccc12` yielded an IC50 of 92 µM. In the case of `O=c1cc(/C=C/c2ccc(O)c(O)c2)oc2cccc(O)c12`, the IC50 is reported as 16.9 µM. For `O=c1cc(/C=C/c2ccc(O)c(O)c2)oc2cc(O)cc(O)c12`, the IC50 was 3.9 µM. Work on `O=c1cc(/C=C/c2ccc(O)c(O)c2)oc2ccccc12` yielded an IC50 of 32.1 µM. Work on `O=c1cc(-c2ccc(O)c(O)c2)oc2cc(O)cc(O)c12` [LUTEOLIN] yielded an IC50 of 7.1 µM. Work on `O=c1cc(/C=C/c2ccc(O)c(O)c2)oc2cc(O)ccc12` yielded an IC50 of 18 µM. Work on `O=c1c(O)c(-c2ccc(O)c(O)c2)oc2cc(O)cc(O)c12` [QUERCETIN] yielded an IC50 of 1.1 µM.

Assay: Nitric oxide scavenging activity assessed as inhibition of DAF2 oxidation
Type: functional
How it was run: as §6
`O=c1cc(/C=C/c2ccc(O)c(O)c2)oc2cccc(O)c12` showed an IC50 of 0.24 µM. Work on `O=c1cc(/C=C/c2ccc(O)c(O)c2)oc2cc(O)cc(O)c12` yielded an IC50 of 0.51 µM. In the case of `O=c1cc(/C=C/c2ccc(O)c(O)c2)oc2ccccc12`, the IC50 is reported as 0.34 µM. With `O=c1cc(-c2ccc(O)c(O)c2)oc2cc(O)cc(O)c12` [LUTEOLIN] the IC50 was 2.61 µM. `O=c1cc(/C=C/c2ccc(O)c(O)c2)oc2cc(O)ccc12` gave an IC50 of 0.29 µM. `O=c1c(O)c(-c2ccc(O)c(O)c2)oc2cc(O)cc(O)c12` [QUERCETIN] gave an IC50 of 1.95 µM.

Assay: Superoxide radical scavenging activity by NBT reduction assay
Type: functional
How it was run: (§7)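 Superoxide generated by NADH/PMS at room temperature. Final: NADH 166 µM, NBT 43 µM, PMS 2.7 µM in 19 mM phosphate pH 7.4; compounds in DMSO. NBT reduction to diformazan followed at 560 nm for 2 min. % inhibition. Propyl gallate control. Four experiments in triplicate.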
For `O=c1cc(/C=C/c2ccc(O)cc2)oc2cc(O)ccc12`, the IC50 was 66.2 µM. With `O=c1cc(/C=C/c2ccc(O)c(O)c2)oc2cccc(O)c12` the IC50 was 80.4 µM. In the case of `O=c1cc(/C=C/c2ccc(O)c(O)c2)oc2cc(O)cc(O)c12`, the IC50 is reported as 48.9 µM. With `O=c1cc(/C=C/c2ccc(O)c(O)c2)oc2ccccc12` the IC50 was 71.3 µM. Work on `O=c1cc(-c2ccc(O)c(O)c2)oc2cc(O)cc(O)c12` [LUTEOLIN] yielded an IC50 of 58.5 µM. In the case of `O=c1cc(/C=C/c2ccc(O)c(O)c2)oc2cc(O)ccc12`, the IC50 is reported as 51 µM. For `O=c1c(O)c(-c2ccc(O)c(O)c2)oc2cc(O)cc(O)c12` [QUERCETIN], the IC50 was 47.3 µM.

Assay: Nitric oxide scavenging activity assessed as inhibition of DAF2 oxidation at 250 uM
Type: functional
How it was run: as §6
With `O=c1cc(/C=C/c2ccc(O)cc2)oc2cc(O)ccc12` the inhibition was 23%. In the case of `O=c1cc(/C=C/c2ccc(O)cc2)oc2ccccc12`, the inhibition is reported as 46%.

Assay: Peroxynitrite scavenging activity assessed as inhibition of DHR oxidation in presence of NaHCo3
Type: functional
How it was run: as §1
In the case of `O=c1cc(/C=C/c2ccc(O)cc2)oc2cc(O)ccc12`, the IC50 is reported as 1.65 µM. Compound `O=c1cc(/C=C/c2ccc(O)c(O)c2)oc2cccc(O)c12` has an IC50 of 0.51 µM. `O=c1cc(/C=C/c2ccc(O)cc2)oc2ccccc12` gave an IC50 of 1.23 µM. For `O=c1cc(/C=C/c2ccc(O)c(O)c2)oc2cc(O)cc(O)c12`, the IC50 was 0.63 µM. In the case of `O=c1cc(/C=C/c2ccc(O)c(O)c2)oc2ccccc12`, the IC50 is reported as 0.44 µM. Work on `O=c1cc(-c2ccc(O)c(O)c2)oc2cc(O)cc(O)c12` [LUTEOLIN] yielded an IC50 of 0.64 µM. For `O=c1cc(/C=C/c2ccc(O)c(O)c2)oc2cc(O)ccc12`, the IC50 was 0.61 µM. In the case of `O=c1c(O)c(-c2ccc(O)c(O)c2)oc2cc(O)cc(O)c12` [QUERCETIN], the IC50 is reported as 0.44 µM.

Assay: Singlet oxygen scavenging activity at 200 uM assessed as inhibition of DHR oxidation
Type: functional
How it was run: as §5
For `O=c1cc(/C=C/c2ccccc2)oc2ccccc12`, the Activity was “inactive”.

Assay: Peroxynitrite scavenging activity assessed as inhibition of DHR oxidation at 150 uM
Type: functional
How it was run: as §2
`O=c1cc(/C=C/c2ccccc2)oc2ccccc12` gave an inhibition of 27%.

Assay: Nitric oxide scavenging activity assessed as inhibition of DAF2 oxidation at 50 uM
Type: functional
How it was run: as §6
For `O=c1cc(/C=C/c2ccccc2)oc2cccc(O)c12`, the Activity was “inactive”.

Assay: Hydrogen peroxide scavenging activity at 250 uM by assessed as inhibition of lucigenin oxidation
Type: functional
How it was run: as §3
In the case of `O=c1cc(-c2ccccc2)oc2cccc(O)c12`, the Activity is reported as “inactive”. With `O=c1cc(/C=C/c2ccc(O)cc2)oc2cc(O)ccc12` the Activity was “inactive”. For `O=c1cc(/C=C/c2ccccc2)oc2ccccc12`, the Activity was “inactive”. In the case of `O=c1cc(/C=C/c2ccc(O)cc2)oc2ccccc12`, the Activity is reported as “inactive”. For `O=c1cc(/C=C/c2ccccc2)oc2cccc(O)c12`, the Activity was “inactive”.

Assay: Singlet oxygen scavenging activity at 100 uM assessed as inhibition of DHR oxidation
Type: functional
How it was run: as §5
For `O=c1cc(-c2ccccc2)oc2cccc(O)c12`, the Activity was “inactive”. In the case of `O=c1cc(/C=C/c2ccccc2)oc2cccc(O)c12`, the Activity is reported as “inactive”.

Assay: Hypochlorous acid scavenging activity at 50 uM assessed as inhibition of DHR oxidation
Type: functional
How it was run: as §4
`O=c1cc(-c2ccccc2)oc2cccc(O)c12` gave an inhibition of 17%. `O=c1cc(/C=C/c2ccccc2)oc2cccc(O)c12` gave an inhibition of 17%.

Assay: Superoxide radical scavenging activity at 125 uM by NBT reduction assay
Type: functional
How it was run: as §7
With `O=c1cc(-c2ccccc2)oc2cccc(O)c12` the Activity was “inactive”. With `O=c1cc(/C=C/c2ccccc2)oc2ccccc12` the Activity was “inactive”. For `O=c1cc(/C=C/c2ccc(O)cc2)oc2ccccc12`, the inhibition was 32%. With `O=c1cc(/C=C/c2ccccc2)oc2cccc(O)c12` the Activity was “inactive”.
